Four compounds from PMC11658390 (BMC Chemistry, 2024) can be followed below.

SMILES strings stand for the structures.

Assay [1] concerns MCF-7 breast cancer cell line. The assay can be described thus: Anticancer screening, MTT assay. Type of assay: cell-based, human. In a few lines: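 MCF-7 cells were seeded at 10,000 cells/well and grown 24 h in DMEM with 10% FBS and 1% antibiotic at 37 °C, 5% CO2. They were then exposed for 24 h to a range of test compound concentrations prepared in incomplete medium. MTT was added at 250 µg/ml final for 2 h, the supernatant was removed, and formazan was dissolved in DMSO. Absorbance was read at 540 nm, in triplicate.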
(Tetrazolium assays rely on reduction of a dye to a coloured formazan, in cell work by metabolically active cells.)

Assay [2] relates to C. albicans (ATCC SC5314). As to the kind of experiment: Antifungal activity, broth microdilution MIC. It is filed as cell-based. (Dilution methods test growth across graded concentrations, often in twofold steps.)
Another assay addresses T1, DHFR (Homo sapiens, UniProt P00374).
T1 sequence (P00374 1-187): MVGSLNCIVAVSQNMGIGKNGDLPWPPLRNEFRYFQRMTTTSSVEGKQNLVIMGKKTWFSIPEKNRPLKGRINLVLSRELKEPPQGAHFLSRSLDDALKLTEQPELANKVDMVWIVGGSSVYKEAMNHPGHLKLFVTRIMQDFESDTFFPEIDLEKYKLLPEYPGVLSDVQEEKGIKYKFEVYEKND
As to the kind of experiment: DHFR inhibition assay. It is filed as biochemical. The following applies: from IC50 values.

Regarding `CC1CCC(C(C)C)C(OC(=O)C=Cc2ccc(O)c(O)c2)C1` (stereo not drawn) [CE3, 2-isopropyl-5-methylcyclohexyl 3-(3,4-dihydroxyphenyl)acrylate], in assay [1], the “Anticancer activity against MCF-7, in words” value was “moderate anticancer activity”. Moreover, the “Inhibitory activity against fungal strain C. albicans, in words” value (“Inhibitory activity” for short) in assay [2] is recorded as “moderate action”.
In the case of `CC(C)NCC(COc1cccc2ccccc12)OC(=O)C=Cc1ccc(O)c(O)c1` (stereo not drawn) [CE11, 1-(isopropylamino)−3-(naphthalen-1-yloxy)propan-2-yl 3-(3,4-dihydroxyphenyl)acrylate], the “DHFR inhibitory potency relative to methotrexate” value on DHFR is “approximately four times more effective than methotrexate”.
Take `O=C(C=Cc1ccc(O)c(O)c1)OCCc1ccccc1` [CE12, Phenethyl 3-(3,4-dihydroxyphenyl)acrylate]: the “Inhibitory activity” value in assay [2] is reported as “moderate action”.
Turning to `Nc1ccccc1OC(=O)C=Cc1ccc(O)c(O)c1` [CE17, 2-aminophenyl 3-(3,4-dihydroxyphenyl)acrylate], in assay [1], the “Anticancer activity against MCF-7, in words” value is given as “moderate anticancer activity”. In addition, the “Inhibitory activity” value in assay [2] is on record as “moderate action”.
